Laboratory results taken from ChEMBL document CHEMBL5724801, “EUbOPEN Chemogenomics Library - Multiplex” (2024).
Several values for one entry are separate records, joined by “and”; a condition that tells them apart may be missing. Identical values can stand only once.

Tested on: Fibroblast
Experiment: Multiplex assay against human fibroblast
Format: toxicity, cell-based
In short: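 Cells were classed with CellPathfinder machine-learning gating, first as Hoechst high-intensity objects or normal cells, then (normal cells) as healthy, pyknosed or fragmented nuclei, and finally (pyknosed cells) as mitotic or apoptotic. Staining of live cells at seeding used Hoechst33342, BioTracker Green Microtubule Cytoskeleton Dye, MitoTracker Red and Annexin V Alexa Fluor 680, with imaging on a CQ1 microscope at 37°C and 5% CO2 after compound addition. Tubulin, mitochondrial-mass and membrane-permeability phenotypes are per cents of healthy-nucleus cells.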

[1] = 12 h, 1 µM, compound concentration 1 uM
[2] = 12 h, 10 µM, compound concentration 10 uM
[3] = 24 h, 1 µM, compound concentration 1 uM
[4] = 24 h, 10 µM, compound concentration 10 uM
[5] = 48 h, 1 µM, compound concentration 1 uM
[6] = 48 h, 10 µM, compound concentration 10 uM

CN(C)C/C=C/C(=O)Nc1ccc(C(=O)N2CCCC(Nc3ncc(Cl)c(-c4c[nH]c5ccccc45)n3)C2)cc1 (stereo not drawn)
Population Apoptotic (%) [1]: 48% and 46%
Population Fragmented Nuclei (%) [1]: 15% and 21%
Population Healthy Nuclei (%) [1]: 64% and 53%
Population Hoechst High Intensity Objects (%) [1]: 2% and 6%
Population Membrane Permeable-Phenotype (%) [1]: 2% and 3%
Population Mitochondria Different-Phenotype (%) [1]: 11% and 13%
Population Mitotic Cells (%) [1]: 51% and 53%
Population Normal (%) [1]: 97% and 93%
Population Pyknosed Nuclei (%) [1]: 19% and 25%
Population Tubulin-Different-Phenotype (%) [1]: 40%
Total Cell Count [1]: 152 and 182
Population Apoptotic (%) [2]: 59% and 48%
Population Fragmented Nuclei (%) [2]: 18% and 23%
Population Healthy Nuclei (%) [2]: 53% and 41%
Population Hoechst High Intensity Objects (%) [2]: 4% and 8%
Population Mitochondria Different-Phenotype (%) [2]: 37% and 19%
Population Mitotic Cells (%) [2]: 40% and 51%
Population Normal (%) [2]: 95% and 91%
Population Pyknosed Nuclei (%) [2]: 27% and 35%
Population Tubulin-Different-Phenotype (%) [2]: 77% and 58%
Total Cell Count [2]: 140 and 147
Population Apoptotic (%) [3]: 68% and 37%
Population Fragmented Nuclei (%) [3]: 25% and 26%
Population Healthy Nuclei (%) [3]: 48% and 49%
Population Hoechst High Intensity Objects (%) [3]: 7%
Population Membrane Permeable-Phenotype (%) [3]: 2% and 10%
Population Mitochondria Different-Phenotype (%) [3]: 7% and 10%
Population Mitotic Cells (%) [3]: 31% and 62%
Population Normal (%) [3]: 92%
Population Pyknosed Nuclei (%) [3]: 26% and 23%
Population Tubulin-Different-Phenotype (%) [3]: 40% and 54%
Total Cell Count [3]: 155 and 181
Population Apoptotic (%) [4]: 65% and 47%
Population Fragmented Nuclei (%) [4]: 13% and 30%
Population Healthy Nuclei (%) [4]: 49% and 42%
Population Hoechst High Intensity Objects (%) [4]: 2% and 6%
Population Membrane Permeable-Phenotype (%) [4]: 0% and 5%
Population Mitochondria Different-Phenotype (%) [4]: 52% and 35%
Population Mitotic Cells (%) [4]: 34% and 52%
Population Normal (%) [4]: 97% and 93%
Population Pyknosed Nuclei (%) [4]: 37% and 27%
Population Tubulin-Different-Phenotype (%) [4]: 84% and 72%
Total Cell Count [4]: 119 and 149
Population Apoptotic (%) [5]: 63% and 60%
Population Fragmented Nuclei (%) [5]: 33% and 35%
Population Healthy Nuclei (%) [5]: 36% and 40%
Population Hoechst High Intensity Objects (%) [5]: 10% and 8%
Population Membrane Permeable-Phenotype (%) [5]: 2% and 8%
Population Mitochondria Different-Phenotype (%) [5]: 20% and 25%
Population Mitotic Cells (%) [5]: 36% and 40%
Population Normal (%) [5]: 90% and 91%
Population Pyknosed Nuclei (%) [5]: 30% and 24%
Population Tubulin-Different-Phenotype (%) [5]: 48% and 68%
Total Cell Count [5]: 150 and 158
Population Apoptotic (%) [6]: 77% and 68%
Population Fragmented Nuclei (%) [6]: 28% and 27%
Population Healthy Nuclei (%) [6]: 20% and 41%
Population Hoechst High Intensity Objects (%) [6]: 14% and 13%
Population Membrane Permeable-Phenotype (%) [6]: 0% and 17%
Population Mitochondria Different-Phenotype (%) [6]: 55% and 29%
Population Mitotic Cells (%) [6]: 22% and 31%
Population Normal (%) [6]: 85% and 86%
Population Pyknosed Nuclei (%) [6]: 51% and 30%
Population Tubulin-Different-Phenotype (%) [6]: 66% and 80%
Total Cell Count [6]: 103 and 130

COc1ccc2[nH]c(I)c(CCNC(C)=O)c2c1 [IODOMELATONIN]
Population Apoptotic (%) [1]: 53% and 32%
Population Fragmented Nuclei (%) [1]: 15% and 23%
Population Healthy Nuclei (%) [1]: 64% and 60%
Population Hoechst High Intensity Objects (%) [1]: 2% and 5%
Population Membrane Permeable-Phenotype (%) [1]: 4% and 7%
Population Mitochondria Different-Phenotype (%) [1]: 4% and 3%
Population Mitotic Cells (%) [1]: 46% and 68%
Population Normal (%) [1]: 97% and 94%
Population Pyknosed Nuclei (%) [1]: 19% and 15%
Population Tubulin-Different-Phenotype (%) [1]: 28% and 33%
Total Cell Count [1]: 137 and 173
Population Apoptotic (%) [2]: 35% and 30%
Population Fragmented Nuclei (%) [2]: 14% and 38%
Population Healthy Nuclei (%) [2]: 64% and 44%
Population Hoechst High Intensity Objects (%) [2]: 2% and 3%
Population Membrane Permeable-Phenotype (%) [2]: 2% and 5%
Population Mitochondria Different-Phenotype (%) [2]: 6% and 0%
Population Mitotic Cells (%) [2]: 64% and 69%
Population Normal (%) [2]: 97% and 96%
Population Pyknosed Nuclei (%) [2]: 21% and 17%
Population Tubulin-Different-Phenotype (%) [2]: 20% and 43%
Total Cell Count [2]: 148 and 157
Population Apoptotic (%) [3]: 62% and 57%
Population Fragmented Nuclei (%) [3]: 16% and 26%
Population Healthy Nuclei (%) [3]: 63% and 57%
Population Hoechst High Intensity Objects (%) [3]: 0% and 5%
Population Membrane Permeable-Phenotype (%) [3]: 0% and 6%
Population Mitochondria Different-Phenotype (%) [3]: 7%
Population Mitotic Cells (%) [3]: 37% and 42%
Population Normal (%) [3]: 99% and 94%
Population Pyknosed Nuclei (%) [3]: 20% and 15%
Population Tubulin-Different-Phenotype (%) [3]: 27% and 39%
Total Cell Count [3]: 134 and 176
Population Apoptotic (%) [4]: 35% and 24%
Population Fragmented Nuclei (%) [4]: 16% and 38%
Population Healthy Nuclei (%) [4]: 58% and 41%
Population Hoechst High Intensity Objects (%) [4]: 2% and 4%
Population Membrane Permeable-Phenotype (%) [4]: 1% and 10%
Population Mitochondria Different-Phenotype (%) [4]: 4% and 1%
Population Mitotic Cells (%) [4]: 64% and 75%
Population Normal (%) [4]: 97% and 95%
Population Pyknosed Nuclei (%) [4]: 24% and 20%
Population Tubulin-Different-Phenotype (%) [4]: 30% and 40%
Total Cell Count [4]: 143 and 149
Population Apoptotic (%) [5]: 76% and 42%
Population Fragmented Nuclei (%) [5]: 16% and 30%
Population Healthy Nuclei (%) [5]: 64% and 55%
Population Hoechst High Intensity Objects (%) [5]: 3% and 4%
Population Membrane Permeable-Phenotype (%) [5]: 0% and 5%
Population Mitochondria Different-Phenotype (%) [5]: 4% and 0%
Population Mitotic Cells (%) [5]: 23% and 57%
Population Normal (%) [5]: 96% and 95%
Population Pyknosed Nuclei (%) [5]: 18% and 13%
Population Tubulin-Different-Phenotype (%) [5]: 22% and 40%
Total Cell Count [5]: 147 and 163
Population Apoptotic (%) [6]: 60% and 38%
Population Fragmented Nuclei (%) [6]: 29% and 48%
Population Healthy Nuclei (%) [6]: 56% and 38%
Population Hoechst High Intensity Objects (%) [6]: 7% and 2%
Population Membrane Permeable-Phenotype (%) [6]: 1% and 10%
Population Mitochondria Different-Phenotype (%) [6]: 1% and 5%
Population Mitotic Cells (%) [6]: 40% and 61%
Population Normal (%) [6]: 92% and 98%
Population Pyknosed Nuclei (%) [6]: 13% and 12%
Population Tubulin-Different-Phenotype (%) [6]: 22% and 57%
Total Cell Count [6]: 159 and 150

Cl.O=S(=O)(c1cccc2c(I)cccc12)N1CCCNCC1
Population Apoptotic (%) [1]: 20.93% and 13.51%
Population Fragmented Nuclei (%) [1]: 13.23% and 4.19%
Population Healthy Nuclei (%) [1]: 64.02% and 76.44%
Population Hoechst High Intensity Objects (%) [1]: 0%
Population Membrane Permeable-Phenotype (%) [1]: 4.96% and 4.79%
Population Mitochondria Different-Phenotype (%) [1]: 9.92% and 6.85%
Population Mitotic Cells (%) [1]: 79.07% and 86.49%
Population Normal (%) [1]: 100%
Population Pyknosed Nuclei (%) [1]: 22.75% and 19.37%
Population Tubulin-Different-Phenotype (%) [1]: 14.88% and 28.08%
Total Cell Count [1]: 189 and 191
Population Fragmented Nuclei (%) [2]: 9.25% and 6.27%
Population Healthy Nuclei (%) [2]: 60.69% and 61.18%
Population Hoechst High Intensity Objects (%) [2]: 0%
Population Membrane Permeable-Phenotype (%) [2]: 5.71% and 3.85%
Population Mitochondria Different-Phenotype (%) [2]: 15.24% and 15.38%
Population Mitotic Cells (%) [2]: 94.23% and 67.47%
Population Normal (%) [2]: 100%
Population Pyknosed Nuclei (%) [2]: 30.06% and 32.55%
Population Tubulin-Different-Phenotype (%) [2]: 25.71% and 55.13%
Total Cell Count [2]: 173 and 255
Population Apoptotic (%) [3]: 7.89% and 13.64%
Population Fragmented Nuclei (%) [3]: 8.84% and 7.04%
Population Healthy Nuclei (%) [3]: 73.49% and 81.91%
Population Hoechst High Intensity Objects (%) [3]: 0%
Population Membrane Permeable-Phenotype (%) [3]: 4.43% and 3.07%
Population Mitochondria Different-Phenotype (%) [3]: 6.33% and 6.13%
Population Mitotic Cells (%) [3]: 92.11% and 86.36%
Population Normal (%) [3]: 100%
Population Pyknosed Nuclei (%) [3]: 17.67% and 11.06%
Population Tubulin-Different-Phenotype (%) [3]: 16.46% and 28.22%
Total Cell Count [3]: 215 and 199
Population Apoptotic (%) [4]: 11.9% and 25.45%
Population Fragmented Nuclei (%) [4]: 8.42% and 3.61%
Population Healthy Nuclei (%) [4]: 69.47% and 76.53%
Population Hoechst High Intensity Objects (%) [4]: 0%
Population Membrane Permeable-Phenotype (%) [4]: 3.79% and 5.66%
Population Mitochondria Different-Phenotype (%) [4]: 9.85% and 15.57%
Population Mitotic Cells (%) [4]: 88.1% and 74.55%
Population Normal (%) [4]: 100%
Population Pyknosed Nuclei (%) [4]: 22.11% and 19.86%
Population Tubulin-Different-Phenotype (%) [4]: 34.85% and 63.21%
Total Cell Count [4]: 190 and 277
Population Apoptotic (%) [5]: 25% and 33.33%
Population Fragmented Nuclei (%) [5]: 8.44% and 10.78%
Population Healthy Nuclei (%) [5]: 86.5% and 83.33%
Population Hoechst High Intensity Objects (%) [5]: 0%
Population Membrane Permeable-Phenotype (%) [5]: 1.46% and 7.06%
Population Mitotic Cells (%) [5]: 75% and 66.67%
Population Normal (%) [5]: 100%
Population Pyknosed Nuclei (%) [5]: 5.06% and 5.88%
Total Cell Count [5]: 237 and 204
Population Apoptotic (%) [6]: 25% and 50%
Population Healthy Nuclei (%) [6]: 74.48% and 87.96%
Population Hoechst High Intensity Objects (%) [6]: 0%
Population Membrane Permeable-Phenotype (%) [6]: 0.56% and 9.13%
Population Mitochondria Different-Phenotype (%) [6]: 10.11% and 9.51%
Population Mitotic Cells (%) [6]: 75% and 50%
Population Normal (%) [6]: 100%
Population Pyknosed Nuclei (%) [6]: 8.37% and 7.36%
Population Tubulin-Different-Phenotype (%) [6]: 19.1% and 53.99%
Total Cell Count [6]: 239 and 299
